The subject of experiment [1] is Phosphodiesterase 3 (Felis catus). Put plainly: Inhibition of phosphodiesterase 3 enzyme activity by 50%.
For experiment [2], the system named is Felis catus. Kind of experiment: The dose required to cause 50% increase in the contractility and inotropic activity as dLVP/dt(max) in anesthetized cat. The class given is functional. The method, boiled down: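 Pentobarbitone-anesthetized cats (60 mg/kg ip), given pempidine 5 mg/kg and then propranolol 1 mg/kg iv plus 3–4 mg/kg sc. Cats responding to isoprenaline 0.01–0.1 μg/kg iv with less than a 100% contractility rise were rejected. Test compound given as an iv bolus, with dLVP/dt(max) as the read-out. ED50 is the dose giving a 50% rise over control, from dose-response curves, mean of ≥2 experiments. Duration was scored by the time for dLVP/dt to return to control.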

Experiment [3] deals with Felis catus. Kind of experiment: ED15 is the dose producing 15% decrease in autoperfused hindquarters perfusion pressure in anesthetized cat. The class given is functional. The method, boiled down: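 Anesthetized cats (either sex, 1.9–2.5 kg; pentobarbitone 60 mg/kg ip), ganglion-blocked with pempidine 5 mg/kg, then β-blocked with propranolol 1 mg/kg iv plus 3–4 mg/kg sc, heparinized 500 units/kg iv. Hindquarters autoperfused via the descending aorta. Test compound given as an iv bolus. ED15 taken as the dose lowering perfusion pressure by 15%, from dose-response curves, mean of ≥2 experiments.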

Experiment [4] deals with Phosphodiesterase 3 (Felis catus). Kind of experiment: Inhibition of Phosphodiesterase 3.

On to `CC1CC(=O)NN=C1c1ccc(C2=NNC(=O)CC2C)cc1` (configuration not stated), for which, in experiment [1], 0.11 µM corresponded to half-maximal inhibition (IC50). In experiment [2], the ED50 (usually the midpoint of the dose-response relation) was found to be 0.06 µmol/kg. Further, in experiment [3], the ED15 stood at 0.04 µM/kg.

`O=C1CCC(c2ccc(C3=NNC(=O)CC3)cc2)=NN1`: in experiment [1], inhibition was half-maximal at 0.64 µM (IC50). The same molecule gave a median effective dose (ED50) in experiment [2] of 0.55 µmol/kg. In addition, in experiment [3], the ED15 was 0.12 µM/kg.

Turning to `Nc1ccc(C2=NNC(=O)CC2)cc1`, in experiment [1], inhibition was half-maximal at 61.7 µM (IC50). Moreover, in experiment [2], the 50% effective dose (ED50) was determined as 4.43 µmol/kg. The ED15 in experiment [3] is 1.4 µM/kg.

Turning to `CC(=O)Nc1ccc(-c2ccc(O)nn2)cc1`, the IC50 – broadly, the concentration that inhibits the measured activity by half – in experiment [1] amounted to 6.38 µM.

As to `Oc1ccc(-c2ccc(-c3ccc(-c4ccc(O)nn4)cc3)cc2)nn1`, in experiment [1], the IC50 was greater than 100 µM.

In experiment [2], `O=C1CCC(c2ccc(-n3ccnc3)cc2)=NN1` [IMAZODAN] displayed an ED50 of 0.64 µmol/kg. In experiment [3], this molecule gave an ED15 of 0.42 µM/kg.

Consider `Nc1ccc(-c2ccc(O)nn2)cc1`, for which the half-maximal inhibitory concentration (IC50) in experiment [1] came out at 22.8 µM.

In turn, `CC1CC(O)=NN=C1c1ccc(-n2ccnc2)cc1` (configuration not stated) [CI-930] gave a median effective dose (ED50) in experiment [2] of 0.18 µmol/kg. The molecule also had an ED15 in experiment [3] of 0.09 µM/kg.

`CC1CC(=O)NN=C1c1ccc(N)cc1` (configuration not stated) yielded an IC50 in experiment [1] of 37 µM. Also, in experiment [2], the 50% effect level (ED50) was put at a dose of 1.7 µmol/kg. The same molecule came in with an ED15 in experiment [3] of 0.5 µM/kg.

The molecule `CC1CC(=O)NN=C1c1ccc(C(N)=O)cc1` (configuration not stated) returned an IC50 in experiment [1] of 2.23 µM. The ED50 in experiment [2] worked out at 0.07 µmol/kg. This molecule also showed an ED15 in experiment [3] of 0.1 µM/kg.

Regarding `CC1SC(=O)NN=C1c1ccc(C2=NNC(=O)SC2C)cc1` (configuration not stated), the IC50 in experiment [4] was 0.08 µM. This molecule also had an ED50 in experiment [2] of 0.13 µmol/kg. The molecule also gave an ED15 in experiment [3] of 0.09 µM/kg.

The molecule `Oc1ccc(-c2cccc(-c3ccc(O)nn3)c2)nn1` registered an IC50 in experiment [1] of 3.9 µM. In addition, the ED15 in experiment [3] is 3.23 µM/kg.

Take `Oc1ccc(-c2ccc(-c3ccc(O)nn3)cc2)nn1`: in experiment [1], inhibition was half-maximal at 0.33 µM (IC50). The 50% effect level in experiment [2] (ED50) was put at a dose of 0.04 µmol/kg. This molecule also displayed an ED15 in experiment [3] of 0.06 µM/kg.

As to `CC1CC(=O)NN=C1c1ccc(-c2ccc(O)nn2)cc1` (configuration not stated), the IC50 in experiment [1] is 0.07 µM. For the same molecule, the ED50 in experiment [2] was 0.02 µmol/kg. Further, the ED15 in experiment [3] was 0.01 µM/kg.

Molecule `Oc1ccc(-c2ccc(-c3ccc(O)nn3)s2)nn1` returned a 50% inhibitory concentration (IC50) in experiment [1] of 0.49 µM. This molecule yielded a median effective dose (ED50) in experiment [2] of 0.73 µmol/kg. The molecule further yielded an ED15 in experiment [3] of 0.38 µM/kg.

With `CC(=O)Nc1ccc(C2=NNC(=O)CC2C)cc1` (configuration not stated), the ED50 in experiment [2] is 0.03 µmol/kg. In addition, the ED15 in experiment [3] was determined as 0.08 µM/kg.

For the molecule `Cc1cc(O)nnc1-c1ccc(-c2nnc(O)cc2C)cc1`, the concentration for half-maximal inhibition (IC50) in experiment [1] worked out at 37.5 µM.

Turning to `CC(=O)Nc1ccc(C2=NNC(=O)CC2)cc1`, the IC50 in experiment [1] worked out at 7.13 µM. The ED50 in experiment [2] is 0.19 µmol/kg. The molecule also displayed an ED15 in experiment [3] of 0.2 µM/kg.
